Measurements: PMC10718296 (RSC Advances, 2023)
Where two headings read alike, the source gives them in different places.

Assays:
[1] = tested on: laryngeal carcinoma cell line (Hep-2); assay: MTT-based cytotoxicity assay, Hep-2; format: cell-based, human; details: read-out: Anticancer (IC50) Hep-2
How it was run: (§1)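 Cells seeded at 10 000/well in medium with 5% FBS and held 48 h at 37 °C, 5% CO₂, 100% humidity. Test compound at various concentrations added for 48 h under the same conditions, in triplicate, with compound-free medium as control. MTT (5 mg ml⁻¹ solution) added for 4 h at 37 °C, formazan dissolved in DMSO, A570 read. % inhibition = 100 − A(sample)/A(control) × 100.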

[2] = tested on: hepatocellular carcinoma cell line (HepG2); assay: MTT-based cytotoxicity assay, HepG2; format: cell-based, human; details: read-out: Anticancer (IC50) HepG2
How it was run: as §1

[3] = tested on: breast cancer cell line (MCF-7); assay: MTT-based cytotoxicity assay, MCF-7; format: cell-based, human; details: read-out: Anticancer (IC50) MCF-7
How it was run: as §1

[4] = tested on: human skin cancer cell line (A375); assay: MTT-based cytotoxicity assay, A375; format: cell-based
How it was run: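 Cells seeded at 10 000/well in medium with 5% FBS, grown 48 h at 37 °C, 5% CO₂, then exposed to test compound at various concentrations (up to 100 μM) for 48 h, in triplicate; medium alone as control. MTT solution (5 mg ml⁻¹) added for 4 h at 37 °C, formazan dissolved in DMSO, absorbance read at 570 nm; inhibition % = 100 − (A sample/A control × 100).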

[5] = tested on: non-cancerous normal cell (Vero); assay: MTT-based cytotoxicity assay, normal Vero cell; details: for Cytotoxicity to non-cancerous cells (in words): cell viability assay up to 100 μM, Fig. 3
How it was run: as §1

[6] = MTT, 48 hours, average of three independent experiments
[7] = Homo sapiens, A-375, 48 h, read-out: Anticancer (IC50) A375, MTT, 48 hours, average of three independent experiments

Molecule	IC50 [1, 6]	IC50 [2, 6]	IC50 [3, 6]	IC50 ([4]; read-out: Anticancer (IC50) A375, MTT, 48 hours, average of three independent experiments)	IC50 ([5]; read-out: Anticancer (IC50) Vero, MTT, 48 hours, non-cancerous normal cell, average of three independent experiments)	IC50 ([1]; Homo sapiens, HEp-2, 48 h)	IC50 ([2]; Homo sapiens, HepG2, 48 h)	IC50 ([3]; Homo sapiens, MCF7, 48 h)	IC50 [4, 7]	Cytotoxicity to non-cancerous cells (in words) [5]
2-(2-Nitrophenyl)imidazo[1,2-a]pyrazin-3-amine [10l]	64 ± 2.45 µM	32 ± 4.64 µM	80 ± 4.53 µM	27 ± 5 µM	67 ± 4.54 µM	–	–	–	–	–
Nc1ccc(-c2nc3cnccn3c2N)cc1 [10d, 2-(4-Aminophenyl)imidazo[1,2-a]pyrazin-3-amine]	–	–	–	–	–	38 ± 2.2 µM	34 ± 2.64 µM	30 ± 3.32 µM	25 ± 1.45 µM	–
CN(C)c1ccc(-c2nc3ccccn3c2NC(C)(C)C)cc1 [12i, N-(tert-Butyl)-2-(4-(dimethylamino)phenyl)imidazo[1,2-a]pyridin-3-amine]	–	–	–	–	–	20 ± 2.7 µM	19 ± 1.3 µM	17 ± 0.92 µM	12 ± 0.7 µM	non-toxic to non-cancerous cells
CC(C)(C)Nc1c(-c2ccccc2[N+](=O)[O-])nc2cnccn12 [10e, N-(tert-Butyl)-2-(2-nitrophenyl)imidazo[1,2-a]pyrazin-3-amine]	–	–	–	–	–	80 ± 1.37 µM	40 ± 2.52 µM	100 ± 8.64 µM	34 ± 3.2 µM	–
CC(C)(C)Nc1c(-c2ccc([N+](=O)[O-])cc2)nc2cnccn12 [10a, N-(tert-Butyl)-2-(4-nitrophenyl)imidazo[1,2-a]pyrazin-3-amine]	–	–	–	–	–	50 ± 3.42 µM	40 ± 2.52 µM	> 100 µM	36 ± 3.1 µM	–
CN(C)c1ccc(-c2nc3cnccn3c2N)cc1 [10i, 2-(4-(Dimethylamino)phenyl)imidazo[1,2-a]pyrazin-3-amine]	–	–	–	–	–	28 ± 3.1 µM	26 ± 0.9 µM	17 ± 0.52 µM	16 ± 1.2 µM	non-toxic to non-cancerous cells
Nc1ccccc1-c1nc2ccccn2c1N [12h, 2-(2-Aminophenyl)imidazo[1,2-a]pyridin-3-amine]	–	–	–	–	–	44 ± 1.4 µM	54 ± 1.5 µM	61 ± 2.4 µM	55 ± 1.5 µM	–
Nc1ccccc1-c1nc2cnccn2c1N [10g, 2-(2-Aminophenyl)imidazo[1,2-a]pyrazin-3-amine]	–	–	–	–	–	22 ± 2.15 µM	25 ± 4.54 µM	30 ± 1.24 µM	20 ± 5.8 µM	–
CC(C)(C)Nc1c(-c2ccccc2N)nc2ccccn12 [12f, 2-(2-Aminophenyl)-N-(tert-butyl)imidazo[1,2-a]pyridin-3-amine]	–	–	–	–	–	28 ± 5 µM	32 ± 0.1 µM	24 ± 5.8 µM	28 ± 1.5 µM	–
CC(C)(C)Nc1c(-c2ccc(N)cc2)nc2cnccn12 [10b, 2-(4-Aminophenyl)-N-(tert-butyl)imidazo[1,2-a]pyrazin-3-amine]	–	–	–	–	–	20 ± 1.64 µM	18 ± 1.32 µM	21 ± 1.64 µM	16 ± 0.96 µM	non-toxic to non-cancerous cells
O=[N+]([O-])c1ccc(-c2nc3ccccn3c2NC2CCCCC2)cc1 [12k, N-Cyclohexyl-2-(4-nitrophenyl)imidazo[1,2-a]pyridin-3-amine]	–	–	–	–	–	30 ± 8 µM	40 ± 1.5 µM	52 ± 0.8 µM	41 ± 5 µM	–
Nc1ccc(-c2nc3ccccn3c2NC2CCCCC2)cc1 [12l, 2-(4-Aminophenyl)-N-cyclohexylimidazo[1,2-a]pyridin-3-amine]	–	–	–	–	–	20 ± 5.2 µM	25 ± 0.2 µM	35 ± 1.5 µM	30 ± 0.1 µM	–
O=[N+]([O-])c1ccc(-c2nc3cnccn3c2NC2CCCCC2)cc1 [10j, N-Cyclohexyl-2-(4-nitrophenyl)imidazo[1,2-a]pyrazin-3-amine]	–	–	–	–	–	44 ± 6.4 µM	40 ± 1.4 µM	24 ± 0.15 µM	25 ± 5.41 µM	–
COc1cccc2c1C(=O)c1c(O)c3c(c(O)c1C2=O)C[C@@](O)(C(=O)CO)C[C@@H]3O[C@H]1C[C@H](N)[C@H](O)[C@H](C)O1 [Doxorubicin, reference compound]	–	–	–	–	–	10 ± 0.5 µM	1.5 ± 0.09 µM	0.85 ± 0.02 µM	5.16 µM	–
Nc1c(-c2ccccc2[N+](=O)[O-])nc2ccccn12 [12g, 2-(2-Nitrophenyl)imidazo[1,2-a]pyridin-3-amine]	–	–	–	–	–	50 ± 5.2 µM	> 100 µM	> 100 µM	62 ± 2.4 µM	–
Nc1ccc(-c2nc3ccccn3c2N)cc1 [12d, 2-(4-Aminophenyl)imidazo[1,2-a]pyridin-3-amine]	–	–	–	–	–	20 ± 5.8 µM	35 ± 2.5 µM	50 ± 1.82 µM	38 ± 2.4 µM	–
CN(C)c1ccc(-c2nc3cnccn3c2NC(C)(C)C)cc1 [10h, N-(tert-Butyl)-2-(4-(dimethylamino)phenyl)imidazo[1,2-a]pyrazin-3-amine]	–	–	–	–	–	45 ± 0.5 µM	34 ± 5.5 µM	50 ± 6.41 µM	30 ± 2.84 µM	–
CC(C)(C)Nc1c(-c2ccc(N)cc2)nc2ccccn12 [12b, 2-(4-Aminophenyl)-N-(tert-butyl)imidazo[1,2-a]pyridin-3-amine]	–	–	–	–	–	11 ± 0.8 µM	13 ± 1.2 µM	11 ± 0.5 µM	11 ± 0.07 µM	non-toxic to non-cancerous cells
CC(C)(C)Nc1c(-c2ccccc2N)nc2cnccn12 [10f, 2-(2-Aminophenyl)-N-(tert-Butyl)imidazo[1,2-a]pyrazin-3-amine]	–	–	–	–	–	25 ± 5.2 µM	20 ± 4.64 µM	26 ± 2.38 µM	20 ± 1.57 µM	–
CC(C)(C)Nc1c(-c2ccc([N+](=O)[O-])cc2)nc2ccccn12 [12a, N-(tert-Butyl)-2-(4-nitrophenyl)imidazo[1,2-a]pyridin-3-amine]	–	–	–	–	–	32 ± 5.5 µM	30 ± 2.5 µM	55 ± 5.25 µM	45 ± 2.5 µM	–
Nc1c(-c2ccc([N+](=O)[O-])cc2)nc2ccccn12 [12c, 2-(4-Nitrophenyl)imidazo[1,2-a]pyridin-3-amine]	–	–	–	–	–	35 ± 2.4 µM	48 ± 4.8 µM	> 100 µM	50 ± 1.8 µM	–
Nc1ccccc1-c1nc2cnccn2c1NC1CCCCC1 [10m, 2-(2-Aminophenyl)-N-cyclohexylimidazo[1,2-a]pyrazin-3-amine]	–	–	–	–	–	28 ± 4.28 µM	20 ± 2.15 µM	44 ± 2.68 µM	23 ± 1.5 µM	–
Nc1ccc(-c2nc3cnccn3c2NC2CCCCC2)cc1 [10k, 2-(4-Aminophenyl)-N-cyclohexylimidazo[1,2-a]pyrazin-3-amine]	–	–	–	–	–	34 ± 4.56 µM	28 ± 2.48 µM	65 ± 2.41 µM	30 ± 1.5 µM	–
CC(C)(C)Nc1c(-c2ccccc2[N+](=O)[O-])nc2ccccn12 [12e, N-(tert-Butyl)-2-(2-nitrophenyl)imidazo[1,2-a]pyridin-3-amine]	–	–	–	–	–	55 ± 0.4 µM	62 ± 4.8 µM	> 100 µM	> 100 µM	–
Nc1c(-c2ccc([N+](=O)[O-])cc2)nc2cnccn12 [10c, 2-(4-Nitrophenyl)imidazo[1,2-a]pyrazin-3-amine]	–	–	–	–	–	45 ± 1.6 µM	30 ± 1.43 µM	40 ± 3.8 µM	24 ± 2.48 µM	–
CN(C)c1ccc(-c2nc3ccccn3c2N)cc1 [12j, 2-(4-(Dimethylamino)phenyl)imidazo[1,2-a]pyridin-3-amine]	–	–	–	–	–	45 ± 5 µM	35 ± 4.8 µM	30 ± 5 µM	25 ± 1.4 µM	–
